Measured values as given in ChEMBL document CHEMBL1933044.
Activity calls are given as the source filed them. No cut-off for these calls is given here.

Key:
[1] = Antagonist activity at NMDAR in rat cerebellar granule neurons assessed as inhibition of glutamate-induced calcium flux after 5 mins using FURA-2AM in presence of glycine; assay type: functional
Summary of the method: (§1)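 Primary cerebellar granule neuron cultures grown on poly-L-lysine-coated glass coverslips and used after 7-14 days in vitro. Intracellular calcium recorded in real time over 1200 s. Cells were stimulated with NMDA or glutamate (100 μM, with 10 μM glycine), then given increasing cumulative compound concentrations. Percent inhibition at each concentration was fitted by non-linear regression (variable slope). At least three experiments on three culture batches.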

[2] = Antagonist activity at NMDAR in rat cerebellar granule neurons assessed as inhibition of NMDA-induced calcium flux after 5 mins using FURA-2AM in presence of glycine; assay type: functional; summary of the method: as §1
Trypanosoma brucei [3] = experiment: Antitrypanosomal activity against bloodstream form of Trypanosoma brucei 427 after 48 hrs by hemocytometer analysis; assay type: functional, organism-based; conditions: Trypanosoma brucei, 427, 48 h
Human alphaherpesvirus 1 = experiment: Antiviral activity against HSV1 assessed as inhibition of viral replication; assay type: functional, organism-based
Summary of the method: (§2)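 Cell culture virus assays. Inhibition of virus replication and compound cytotoxicity were scored by microscopic examination and confirmed by a colorimetric MTS cell viability assay. Selectivity index is the ratio of cytotoxic to antiviral concentration.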

Human alphaherpesvirus 2 = experiment: Antiviral activity against HSV2 assessed as inhibition of viral replication; assay type: functional, organism-based; summary of the method: as §2
Vaccinia virus = experiment: Antiviral activity against Vaccinia virus assessed as inhibition of viral replication; assay type: functional, organism-based; conditions: Orthopoxvirus vaccinia; summary of the method: as §2
Feline coronavirus = experiment: Antiviral activity against Feline coronavirus assessed as inhibition of viral replication; assay type: functional, organism-based; summary of the method: as §2
Human respirovirus 3 = experiment: Antiviral activity against Parainfluenza-3 virus assessed as inhibition of viral replication; assay type: functional, organism-based; summary of the method: as §2
[4] = tested on: Respiratory syncytial virus; experiment: Antiviral activity against RSV assessed as inhibition of viral replication; assay type: functional, organism-based; summary of the method: as §2
Sindbis virus = experiment: Antiviral activity against Sindbis virus assessed as inhibition of viral replication; assay type: functional, organism-based; summary of the method: as §2
Punta Toro virus = experiment: Antiviral activity against Punta Toro virus assessed as inhibition of viral replication; assay type: functional, organism-based; summary of the method: as §2
Coxsackievirus B4 = experiment: Antiviral activity against Coxsackievirus B4 assessed as inhibition of viral replication; assay type: functional, organism-based; summary of the method: as §2
Reovirus sp. = experiment: Antiviral activity against Reovirus 1 assessed as inhibition of viral replication; assay type: functional, organism-based; summary of the method: as §2
[5] = molecular target: Matrix protein 2 (Influenza A virus) (UniProt P06821); experiment: Inhibition of Influenza A virus (A/Puerto Rico/8/1934(H1N1)) M2 channel expressed in Xenopus oocytes at 100 uM by two-electrode voltage clamp assay; assay type: cell-based; conditions: Oocyte
H3N2 subtype = experiment: Antiinfluenza activity against Influenza A virus (A/Hong Kong/7/1987(H3N2)) assessed as inhibition of viral replication; assay type: functional, organism-based; summary of the method: as §2
Influenza B virus = experiment: Antiinfluenza activity against Influenza B virus (B/Hong Kong/05/1972) assessed as inhibition of viral replication; assay type: functional; summary of the method: as §2
Influenza A virus = experiment: Antiinfluenza activity against Influenza A virus (A/Puerto Rico/8/1934(H1N1)) assessed as inhibition of viral replication; assay type: functional, organism-based; summary of the method: as §2
Trypanosoma brucei [6] = experiment: Ratio of compound IC90 to rimantadine IC90 for bloodstream form of Trypanosoma brucei 427; assay type: functional
[7] = tested on: Vesicular stomatitis virus; experiment: Antiviral activity against VSV in HeLa cells assessed as inhibition of viral replication; assay type: functional, organism-based; summary of the method: as §2
[8] = tested on: Vesicular stomatitis virus; experiment: Antiviral activity against VSV in human HEL cells assessed as viability by MTS based microscopy; assay type: functional, organism-based; summary of the method: as §2
[9] = Selectivity index, ratio of cytotoxicity for HeLa cells to ratio of EC50 for Vesicular stomatitis virus; assay type: toxicity, cell-based; conditions: human, read-out: Selectivity Index; summary of the method: as §2

Chain of Matrix protein 2 (Influenza A virus) (P06821 whole entry): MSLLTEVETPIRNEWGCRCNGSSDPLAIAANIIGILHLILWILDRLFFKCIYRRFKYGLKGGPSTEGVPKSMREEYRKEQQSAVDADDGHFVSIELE

Row | Structure (SMILES) | IC50 [1] | IC50 [2] | IC50 (Trypanosoma brucei [3]) | IC90 (Trypanosoma brucei [3]) | Activity (Human alphaherpesvirus 1) | Activity (Human alphaherpesvirus 2) | Activity (Vaccinia virus) | Activity (Feline coronavirus) | Activity (Human respirovirus 3) | Activity [4] | Activity (Sindbis virus) | Activity (Punta Toro virus) | Activity (Coxsackievirus B4) | Activity (Reovirus sp.) | inhibition [5] | further results
1 | CC12CC3CC(N)(CC(C1)c1ccccc13)C2 | 22 µM | 13.6 µM | 4.8 µM | 9.6 µM | inactive | inactive | inactive | inactive | inactive | inactive | inactive | inactive | inactive | inactive | inactive | 
2 | CC12CC3CC(NCc4ccccc4)(CC(C1)c1ccccc13)C2 | > 500 µM | > 200 µM | 3 µM | 6.55 µM | inactive | inactive | inactive | inactive | inactive | inactive | inactive | inactive | inactive | inactive | inactive | Activity (H3N2 subtype): inactive; Activity (Influenza B virus): inactive; EC50 (Influenza A virus): 10 µM
3 | CC(N)C12CC3CC(CC(C3)C1)C2 (centres undefined) [RIMANTADINE] |  |  |  | 14 µM |  |  |  |  |  |  |  |  |  |  |  | 
4 | C#CCNC12CC3CC(C)(CC(C1)c1ccccc13)C2 | > 500 µM | 27.5 µM | 1.99 µM | 3.14 µM | inactive | inactive | inactive | inactive | inactive | inactive | inactive | inactive | inactive | inactive |  | Ratio (Trypanosoma brucei [6]): >4
5 | CC12CC3CC(N4CCCCC4)(CC(C1)c1ccccc13)C2 | > 500 µM | 101 µM |  |  | inactive | inactive | inactive | inactive | inactive | inactive | inactive | inactive | inactive | inactive |  | EC50 [7]: 54 µM; Activity [8]: inactive
6 | C#CCN(CC#C)C12CC3CC(C)(CC(C1)c1ccccc13)C2 | > 500 µM | > 200 µM | 13.4 µM | 21.6 µM | inactive | inactive | inactive | inactive | inactive | inactive | inactive | inactive | inactive | inactive |  | EC50 [7]: 4 µM; selectivity ratio [9]: 25; Activity [8]: inactive
7 | CNC12CC3CC(C)(CC(C1)c1ccccc13)C2 | 455 µM | 19.4 µM | 4.46 µM | 6.66 µM | inactive | inactive | inactive | inactive | inactive | inactive | inactive | inactive | inactive | inactive |  | 
8 | CC12CC3CC(C)(C1)CC(N)(C3)C2 [MEMANTINE] |  |  |  | 21.4 µM |  |  |  |  |  |  |  |  |  |  |  | 
9 | CN(Cc1ccccc1)C12CC3CC(C)(CC(C1)c1ccccc13)C2 | > 500 µM | > 200 µM | 5.25 µM | 10.8 µM | inactive | inactive | inactive | inactive | inactive | inactive | inactive | inactive | inactive | inactive |  | 
10 | CN(C)C12CC3CC(C)(CC(C1)c1ccccc13)C2 | 87 µM | 11.8 µM | 1.99 µM | 3.14 µM | inactive | inactive | inactive | inactive | inactive | inactive | inactive | inactive | inactive | inactive | inactive | 
